Calls of active or inactive are those of the source. The calls are words filed in the database; no cut-off is given here.

The test system of experiment [1] is A549. As to the kind of experiment: Cytotoxicity against human A549 cells. It counts as functional, cell-based.
The species entered for experiment [2] is Bos taurus. Put plainly: Induction of bovine tubulin aggregation by SDS-PAGE. Summed up: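 Sedimentation assay using tubulin purified from bovine brain, incubated with compound. Pellets were resolved by SDS–PAGE. Pelleted tubulin was expressed relative to the amount pelleted after incubation with taxol, set as 100%. DMSO served as the negative control.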

The species named for experiment [3] is Bos taurus. Put plainly: Induction of bovine tubulin aggregation by electron microscopy using uranyl acetate staining. Summed up: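 Tubulin purified from bovine brain was incubated with compound. Samples were negatively stained with uranyl acetate and examined by electron microscopy for aggregates.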
The species named for experiment [4] is Bos taurus. As to the kind of experiment: Induction of bovine tubulin polymerization relative to taxol. The arrangement: concentration or dose not given beside the values.
Experiment [5] has as its system A549. Put plainly: Cytotoxicity against human A549 cells assessed as formation of shortened aggregates of mirotube bundles at 5 uM by immuno-fluorescent microscopy. The experiment is classed as functional, cell-based. In outline:
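A549 cells were treated with compound at the concentration given in the line, then fixed with polyformaldehyde. Microtubules were stained with primary mouse anti-α-tubulin and a secondary Alexa 488-labelled rabbit anti-mouse antibody. Cells were examined by immunofluorescence microscopy for microtubule bundles and shortened aggregates.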

The molecule `O=C(N[C@@H](c1ccccc1)[C@@H](O)C(=O)OC12CC3CC(CC(C3)C1)C2)c1ccccc1` showed an IC50 in the experiment on A549 [1] of 5.6 µM. The outcome in the experiment filed under Bos taurus [2] and in the experiment filed under Bos taurus [3] was Active. In the experiment filed under Bos taurus [4], the Activity stood at 57.1%.
With `CC(=O)O[C@H]1C(=O)[C@@]2(C)[C@H]([C@H](OC(=O)c3ccccc3)[C@]3(O)C[C@H](OC(=O)[C@H](O)[C@@H](NC(=O)c4ccccc4)c4ccccc4)C(C)=C1C3(C)C)[C@]1(OC(C)=O)CO[C@@H]1C[C@@H]2O` [PACLITAXEL], in the experiment on A549 [1], the concentration for half-maximal inhibition (IC50) was found to be 0.002 µM.
`CC(C)(C)OC(=O)N[C@@H](c1ccccc1)[C@@H](O)C(=O)OC12CC3CC(C1)CC(C(=O)OC1COC1)(C3)C2` showed an IC50 in the experiment with A549 [1] of 2.5 µM. Further, the result in the experiment filed under Bos taurus [2] and in the experiment filed under Bos taurus [3] was Active. Further, the Activity in the experiment filed under Bos taurus [4] amounted to 27.1%.
On to `O=C(N[C@@H](c1ccccc1)[C@@H](O)C(=O)OC12CC3CC(C1)C(OC(=O)c1ccccc1)C(C3)C2)c1ccccc1` (mixture of isomers), for which, in the experiment on A549 [1], the IC50 came out at 9.5 µM. For the same molecule, the result in the experiment listed under Bos taurus [2] and in the experiment filed under Bos taurus [3] was Active. The molecule further displayed an Activity in the experiment filed under Bos taurus [4] of 32.3%.
For `COc1cc2c(c(OC)c1OC)-c1ccc(OC)c(=O)cc1[C@@H](NC(=O)CCCCCC(=O)OC1C3CC4CC1CC(OC(=O)[C@H](O)[C@@H](NC(=O)OC(C)(C)C)c1ccccc1)(C4)C3)CC2` (mixture of isomers), in the experiment with A549 [1], 0.0006 µM corresponded to half-maximal inhibition (IC50). Further, in the experiment on A549 [5], the outcome was Active.
In the case of `O=C(CCNC(=O)c1ccccc1)OC12CC3CC(CC(C3)C1)C2`, in the experiment listed under Bos taurus [2], the outcome was Active. The same molecule showed an Activity in the experiment listed under Bos taurus [4] of 32.9%.
As for `CC(C)(C)OC(=O)N[C@@H](c1ccccc1)[C@@H](O)C(=O)O[C@H]1C[C@H]2C[C@@H](C1)C[C@@H](C(=O)OC1COC1)C2`, 3.8 µM corresponded to half-maximal inhibition in the experiment with A549 [1] (IC50). In addition, in the experiment listed under Bos taurus [2], the outcome was Active. In the experiment listed under Bos taurus [4], this molecule registered an Activity of 25.3%.

The record behind these values is ChEMBL document CHEMBL1158186, “Design, synthesis, and bioactivity of putative tubulin ligands with adamantane core” (Bioorg Med Chem Lett, 2008).
